Reference: ChEMBL document CHEMBL1123921, “Quinolonecarboxylic acids. 2. Synthesis and antibacterial evaluation of 7-oxo-2,3-dihydro-7H-pyrido[1,2,3-de][1,4]benzothiazine-6-carboxylic acids” (J Med Chem, 1987)
Converted amounts (≈) assume the structure as drawn.

Key:
[1] = Plasma levels determined 1 hr after peroral dose of 50 mg/kg; details: po
[2] = Ratio of urinary excretion after os administration to ip administration; type: ADME, organism-based, Urine; details: in vivo
How it was run: (§1)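 Fasted male Wistar rats (180–230 g), drug suspended in carboxymethyl cellulose, given orally or ip. Plasma (heparinized) and urine from metabolic cages were sampled at various times. The unchanged drug was measured by HPLC after CHCl3 extraction at pH 6.2 with an internal standard, on a C-18 column with an AcOH/MeOH gradient and UV detection at 245 nm. Interassay and intraassay variability was about 10%.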

[3] = Peak plasma concentration at a dose of 400 mg/kg, oral route in human; type: ADME, organism-based; set-up: dose 400 mg/kg, route oral; details: read-out: Activity
How it was run: (§2)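 Four healthy volunteers of both sexes took oral capsules (100 mg units) at three dose levels. Venous blood drawn into heparinized tubes and plasma obtained by low-speed centrifugation. Urine collected. Unchanged drug in plasma and urine determined by C-18 HPLC after CHCl₃ extraction, with UV detection at 245 nm.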

[4] = system: Homo sapiens; assay: Urinary clearance was determined at 100 mg/kg oral dosage in human; type: ADME, organism-based, Urine; set-up: dose 100 mg/kg, route oral; details: in vivo; how it was run: as §2
[5] = Half life period was determined for the compound at 200 mg/kg concentration, oral route in human; type: ADME, organism-based; set-up: dose 200 mg/kg, route oral; details: in vivo; how it was run: as §2
[6] = system: Pseudomonas aeruginosa; assay: In vitro antibacterial activity against clinical isolates of Pseudomonas aeruginosa 2437 (gram negative) by agar dilution assay.; type: functional
How it was run: (§3)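 Agar dilution on Isosensitest agar; compound incorporated by twofold serial dilution. Overnight broth cultures delivered by multipoint inoculator at 10⁵ CFU per point. Plates read after 18 h at 37 °C. MIC taken as the lowest concentration giving complete growth inhibition.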

[7] = system: Rattus norvegicus; assay: Volume of distribution at a dose of 10 mg/kg, intraperitoneal route in rat suspended in carboxymethyl cellulose (CMC); type: ADME, organism-based; set-up: dose 10 mg/kg, route intraperitoneal; details: in vivo, ip
How it was run: (§4)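 Fasted male Wistar rats (180–230 g) given the drug ip in carboxymethyl cellulose. Plasma and urine extracted with CHCl₃ from citrate buffer pH 6.2 with internal standard. Analysis by reverse-phase C-18 HPLC, 0.1% AcOH/MeOH gradient, 245 nm UV. Urinary clearance and total clearance derived as pharmacokinetic parameters.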

[8] = Ratio of tissue (kidney) levels to plasma levels after 1 hr of treatment; type: ADME
How it was run: (§5)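 Male Wistar rats received 50 mg/kg po and were killed at 1 and 15 h. Tissue homogenates and plasma extracted with CHCl₃ after adding internal standard and pH 6.2 citrate buffer. Drug quantified by C-18 HPLC with UV at 245 nm. Tissue level divided by plasma level.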

[9] = Tissue levels determined 1 hr after peroral dose of 50 mg/kg in kidney; details: po
[10] = Peak plasma concentration at a dose of 20 mg/kg, oral route in dog(beagle) suspended in carboxymethyl cellulose (CMC); type: ADME, organism-based, Canis lupus familiaris; set-up: dose 20 mg/kg, route oral; details: read-out: Activity
How it was run: (§6)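 Four male beagle dogs or two Macaca fascicularis monkeys dosed orally, suspended in carboxymethyl cellulose. Venous blood collected into heparinized tubes and plasma separated by low-speed centrifugation. Urine gathered in metabolic cages. Unchanged drug measured by C-18 HPLC (extraction, UV 245 nm).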

[11] = Urinary excretion for the compound was evaluated as percent dose excreted at 25 mg/kg os dosage; type: ADME, organism-based; set-up: dose 25 mg/kg; details: urine, po
How it was run: (§7)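 Fasted male Wistar rats (180–230 g) dosed orally, suspended in carboxymethyl cellulose. Plasma and urine assayed by HPLC: sample plus internal standard and citrate buffer (0.1 M, pH 6.2), extracted into CHCl₃, dried, redissolved in MeOH. Separation on C-18 with 0.1% AcOH/MeOH gradient, UV detection at 245 nm.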

[12] = Time taken for peak plasma concentration at a dose of 400 mg/kg, oral route in human; type: ADME, organism-based; set-up: dose 400 mg/kg, route oral; how it was run: as §2
[13] = Time taken for peak plasma concentration at a dose of 200 mg/kg, oral route in human; type: ADME, organism-based; set-up: dose 200 mg/kg, route oral; how it was run: as §2
[14] = Peak plasma concentration at a dose of 100 mg/kg, oral route in human; type: ADME, organism-based; set-up: dose 100 mg/kg, route oral; details: read-out: Activity; how it was run: as §2
[15] = Peak plasma concentration at a dose of 25 mg/kg, os route in rat suspended in carboxymethyl cellulose (CMC); type: ADME, organism-based; set-up: dose 25 mg/kg; details: po, read-out: Activity; how it was run: as §7
[16] = Urinary clearance was determined in rat at 25 mg/kg os dosage; type: ADME, organism-based; set-up: dose 25 mg/kg; details: urine, po, read-out: CL_renal (converted); how it was run: as §7
[17] = in vivo; details: kidney, po, 50 mg/kg
[18] = in vivo; details: po, 25 mg/kg
[19] = Half life period was determined for the compound at 20 mg/kg concentration, oral route in monkey (Macaca fascicularis); type: ADME, organism-based; set-up: dose 20 mg/kg, route oral; details: cynomolgus monkey, in vivo; how it was run: as §6
[20] = system: Escherichia coli; assay: In vitro antibacterial activity against clinical isolates of Escherichia coli 15 (gram negative) by agar dilution assay.; type: functional; how it was run: as §3
[21] = system: Staphylococcus aureus; assay: In vitro antibacterial activity against clinical isolates of Staphylococcus aureus 18773 (gram-positive) by agar dilution assay.; type: functional; how it was run: as §3
[22] = Peak plasma concentration at a dose of 50 mg/kg, os route in rat suspended in carboxymethyl cellulose (CMC); type: ADME, organism-based; set-up: dose 50 mg/kg; details: po, read-out: Activity; how it was run: as §1
[23] = Time taken for peak plasma concentration at a dose of 100 mg/kg, oral route in human; type: ADME, organism-based; set-up: dose 100 mg/kg, route oral; how it was run: as §2
[24] = Urinary excretion for the compound was evaluated as percent dose excreted at 100 mg/kg oral dosage in human; type: ADME, organism-based; set-up: dose 100 mg/kg, route oral; details: urine; how it was run: as §2
[25] = Half life period was determined for the compound at 10 mg/kg concentration, intraperitoneal route; details: in vivo, ip
[26] = Ratio of tissue (liver) levels to plasma levels after 1 hr of treatment; type: ADME; how it was run: as §5
[27] = Total clearance was determined in rat at 10 mg/kg intraperitoneal dosage; type: ADME, organism-based; set-up: dose 10 mg/kg, route intraperitoneal; details: in vivo, ip, read-out: Clearance (converted); how it was run: as §4
[28] = Half life period was determined for the compound at 20 mg/kg concentration, oral route in dog(beagle); type: ADME, organism-based, Canis lupus familiaris; set-up: dose 20 mg/kg, route oral; details: in vivo; how it was run: as §6
[29] = Urinary clearance was determined in rat at 10 mg/kg intraperitoneal dosage; type: ADME, organism-based; set-up: dose 10 mg/kg, route intraperitoneal; details: urine, ip, read-out: CL_renal (converted); how it was run: as §4
[30] = Total clearance was determined in rat at 25 mg/kg intraperitoneal dosage; type: ADME, organism-based; set-up: dose 25 mg/kg, route intraperitoneal; details: in vivo, ip, read-out: Clearance (converted); how it was run: as §4
[31] = Urinary excretion for the compound was evaluated as percent dose excreted at 50 mg/kg os dosage; type: ADME, organism-based; set-up: dose 50 mg/kg; details: urine, po; how it was run: as §7
[32] = in vivo; details: liver, po, 50 mg/kg
[33] = Time taken for peak plasma concentration at a dose of 50 mg/kg, os route in rat suspended in carboxymethyl cellulose (CMC); type: ADME, organism-based; set-up: dose 50 mg/kg; details: po; how it was run: as §7
[34] = Ratio of tissue (liver) levels to plasma levels after 15 hr of treatment; type: ADME; how it was run: as §5
[35] = Lethal dose after single iv administration to mouse was determined; type: toxicity, organism-based; details: in vivo
[36] = in vivo; details: ip, 25 mg/kg
[37] = system: Rattus norvegicus; assay: Volume of distribution at a dose of 25 mg/kg, intraperitoneal route in rat suspended in carboxymethyl cellulose (CMC); type: ADME, organism-based; set-up: dose 25 mg/kg, route intraperitoneal; details: in vivo, ip; how it was run: as §4
[38] = system: Morganella morganii; assay: In vitro antibacterial activity against clinical isolates of Proteus morganii 27 (gram negative) by agar dilution assay.; type: functional; how it was run: as §3
[39] = Time taken for peak plasma concentration at a dose of 20 mg/kg, oral route in monkey (Macaca fascicularis) suspended in carboxymethyl cellulose (CMC); type: ADME, organism-based; set-up: dose 20 mg/kg, route oral; details: cynomolgus monkey; how it was run: as §6
[40] = Time taken for peak plasma concentration at a dose of 100 mg/kg, os route in rat suspended in carboxymethyl cellulose (CMC); type: ADME, organism-based; set-up: dose 100 mg/kg; details: po; how it was run: as §7

`CN1CCN(c2c(F)cc3c(=O)c(C(=O)O)cn4c3c2SCC4)CC1` [RUFLOXACIN] gave a concentration at 1 h [1] of 10000 ng/mL, a Ratio [2] of 0.91 and a Cmax [3] of 2730 ng/mL. The CL_renal [4] was 0.0933 mL/min/kg, the half-life [5] was 35 h and the MIC [6] was 12.5 µg/mL (≈ 34.4 µM). For the same molecule, the Vd [7] was 3 L/kg, the Kp at 1 h [8] was 6 and the concentration at 1 h [9] was 61000 ng/mL. For the same molecule, the Cmax [10] was 5700 ng/mL, the dose excreted [11] was 24.5% and the Tmax [12] was 2 h. For the same molecule, the Tmax [13] was 4 h, the Cmax [14] was 1870 ng/mL and the Cmax [15] was 6000 ng/mL. It also gave a CL renal [16] of 1.21 mL/min/kg, a concentration at 15 h [17] of 8000 ng/mL and a half-life [18] of 8.7 h. The half-life [19] was 50 h, the MIC [20] was 0.78 µg/mL (≈ 2.15 µM) and the MIC [21] was 0.78 µg/mL (≈ 2.15 µM). The Cmax [22] was 8000 ng/mL, the Tmax [23] was 4 h and the dose excreted [24] was 45%. It also gave a half-life [25] of 9.9 h, a Kp at 1 h [26] of 8 and a CL/F [27] of 4.22 mL/min/kg. It also gave a half-life [28] of 12 h, a CL renal [29] of 0.75 mL/min/kg and a CL/F [30] of 4.18 mL/min/kg. It also gave a dose excreted [31] of 16.7%, a concentration at 15 h [32] of 11000 ng/mL and a Tmax [33] of 1 h. It also gave a Kp at 15 h [34] of 3.7, an LD50 [35] of 224 mg/kg and a half-life [36] of 9.9 h. It also gave a Vd [37] of 3 L/kg, an MIC [38] of 1.56 µg/mL (≈ 4.29 µM) and a Tmax [39] of 2 h. For the same molecule, the Tmax [40] was 1 h.
